Efflux pump mplx = inhibitors of Candida efflux pumps in yeast, primary screen, S. cerevisiae, Nile Red, multiplex. S. cerevisiae Candida pump triplex. inhibition, % at 10 µM. hit rate 0.44% among 330,000;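 active = plate passing quality check with inhibition over a set limit, or well fluorescence over plate mean plus 4 SD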;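 also: Nile Red retained in pooled yeast measured as flow cytometry median fluorescence; higher means more Nile Red kept so more efflux inhibition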
ABCG2 block = ABCG2 efflux pump inhibitors, primary screen, multiplex with ABCB1, IgMXP3 cells, flow cytometry | AID 1325, 2008 | inhibition, % at 6.6 µM | JC-1 efflux | hit rate 0.1% among 190,000 | Broad substrate specificity ATP-binding cassette transporter ABCG2 (Homo sapiens), Q9UNQ0;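 active = inhibition above 80%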
Target sequence (Q9UNQ0 whole entry, looked up): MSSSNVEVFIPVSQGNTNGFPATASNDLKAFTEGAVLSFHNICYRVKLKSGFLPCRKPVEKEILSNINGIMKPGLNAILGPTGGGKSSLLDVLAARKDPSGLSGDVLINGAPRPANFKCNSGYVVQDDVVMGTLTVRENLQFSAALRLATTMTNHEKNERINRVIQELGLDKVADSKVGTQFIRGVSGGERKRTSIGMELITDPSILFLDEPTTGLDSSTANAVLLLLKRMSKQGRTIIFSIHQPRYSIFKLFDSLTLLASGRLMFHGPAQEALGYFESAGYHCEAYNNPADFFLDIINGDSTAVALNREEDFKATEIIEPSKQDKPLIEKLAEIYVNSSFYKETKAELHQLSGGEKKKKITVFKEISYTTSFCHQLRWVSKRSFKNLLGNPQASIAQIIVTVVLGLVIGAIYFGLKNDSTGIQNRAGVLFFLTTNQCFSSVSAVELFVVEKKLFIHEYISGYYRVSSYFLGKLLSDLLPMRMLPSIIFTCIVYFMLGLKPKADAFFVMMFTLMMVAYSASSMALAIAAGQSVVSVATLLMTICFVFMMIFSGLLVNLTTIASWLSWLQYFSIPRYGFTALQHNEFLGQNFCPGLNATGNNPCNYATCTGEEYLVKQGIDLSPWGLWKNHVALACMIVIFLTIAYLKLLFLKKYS
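Test system: IgMXP3 (ABCG2) plus far-red-tagged CCRF-Adr (ABCB1) cells. Reagent: JC-1 dye as substrate. Timing: 10 min exposure at 25 °C with rotation, no wash. Measured by: flow cytometric JC-1 green MFI at 530 nm. Read-out: percent efflux inhibition, scaled nicardipine 100% to DMSO 0%. Control set: nicardipine and DMSO wells.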
MEKK2 WT-MEK5 = modulators of MEK5 binding to wildtype MEKK2, primary screen, biochemical, multiplex bead flow cytometry, Alexa488-MEK5. Mitogen-activated protein kinase kinase kinase 2 (Homo sapiens), Q9Y2U5. Alexa488-MEK5 binding to MEKK2 WT; actives lie on both sides. binding response (% of control), % at 10 µM. hit rate 1.1% among 290,000. AID 1531, 2009; in the data active = binding response below about 67% or above about 130%
MEKK2 mut-MEK5 = MEK5 binding signal on mutant MEKK2 PB1, primary screen, biochemical, multiplex bead flow cytometry, Alexa488-MEK5. Alexa488-MEK5 binding to MEKK2 mutant. hit rate 0.35% among 290,000. AID 1530, 2009. percent response, % at 10 µM; in the data active = percent response above about 24%, passing the limit was not always enough
ABCB1 block = ABCB1 efflux pump inhibitors, primary screen, cell-based, multiplex, flow cytometry, ABCG2 counter-screen; ATP-dependent translocase ABCB1 (Homo sapiens), P08183; CCRF-Adr cells, JC-1 efflux; inhibition, % at 6.6 µM; hit rate 0.067% among 190,000; in the data active = inhibition above about 40%;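 also: higher value means more JC-1 retained so stronger ABCB1 efflux block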
MEKK3 PB1 HTS = modulators of MEKK3-MEK5 PB1 binding, primary screen, biochemical, wildtype MEKK3, multiplex bead flow cytometry, Alexa488-MEK5 | Mitogen-activated protein kinase kinase kinase 3 (Homo sapiens), Q99759 | bead-based flow cytometry, Alexa488-MEK5 binding to MEKK3; actives lie on both sides; 0 = blocked by unlabeled MEK5, 100 = vehicle | binding response (% of control), % at 10 µM | hit rate 1.4% among 290,000 | AID 1529, 2009;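 active = binding response more than 3 SD above or below the average of its plate-row segment, actives on both sides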;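 also: Alexa488 bead fluorescence after subtracting the streptavidin-only scavenger bead signal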
MEKK2wt confirm = modulators of MEK5 binding to wildtype MEKK2, confirmation, biochemical, single concentration, multiplex bead flow cytometry; shares compounds with MEKK3 PB1 HTS; Alexa488-MEK5 binding to MEKK2 WT; actives lie on both sides; binding response (% of control), % at 10 µM; hit rate 2.4% among 5,900; in the data active = binding response below about 16% or above about 210%; inactive = in between
MEKK2mut-MEK5 = mutant MEKK2 PB1-MEK5 binding signal retest – biochemical, single concentration, multiplex bead flow cytometry, confirmation | shares compounds with MEKK3 PB1 HTS | Alexa488-MEK5 binding to MEKK2 mutant | percent response, % at 10 µM | hit rate 2% among 5,900 | AID 1893, 2009; in the data active = percent response mostly above about 71%, no sharp cut-off; inactive = mostly below about 38%;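 also: higher means compound restores mutant binding toward wildtype level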
MEKK3 confirm = MEKK3 wild-type PB1 binding to MEK5, inhibitors, confirmation, biochemical, bead multiplex flow cytometry, single concentration, wildtype. shares compounds with MEKK3 PB1 HTS. Alexa488-MEK5 binding to MEKK3; stronger effect = lower value. binding response (% of control), % at 10 µM. hit rate 1.8% among 5,900;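 active = binding response below 72% of control, or above a set upper limit, though filed actives all read lower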
Large screens that a line does not name were inactive (follow-up assays come after a bar, where shown); [ ] = another dose, or the depositor's remark. Rows were chosen to be rich in hits. Some 2.5% of all compounds tested hit in one or more screens of this group.

CCCc1c(NC(=O)Nc2ccc(Cl)cc2Cl)cnn1-c1ccccc1	none (no result: ABCG2 block, ABCB1 block)
Cc1c(C(=O)N(Cc2ccccc2)C(C)C)cnn1-c1ccccc1	none (no result: ABCG2 block, ABCB1 block)
Fc1cccc(Cl)c1Cn1nnc2c(NCc3ccncc3)ncnc21	MEKK2 mut-MEK5 63.0 | MEKK2wt confirm inactive | MEKK2mut-MEK5 inactive | MEKK3 confirm inactive
CN(C)CCN(C(=O)c1ccc(C(=O)c2ccccc2)cc1)c1nc2cc3c(cc2s1)OCCO3	none (no result: ABCG2 block, ABCB1 block)
Cc1ccccc1C(=O)NNC(=O)C1CC(=O)N(c2ccc3c(c2)OCCO3)C1 (centres undefined)	none (no result: ABCG2 block, MEKK2 WT-MEK5, MEKK2 mut-MEK5, ABCB1 block, MEKK3 PB1 HTS)
C(=C\c1nc(-c2cccnc2)no1)/c1ccccc1	MEKK2 WT-MEK5 6.0[inhibitor], MEKK3 PB1 HTS 3.0[inhibitor] | MEKK2wt confirm inactive | MEKK2mut-MEK5 inactive | MEKK3 confirm inactive
Cc1ccc(-n2nnnc2-c2cccc(C)c2)cc1	none
NC(=O)CC(NC(=O)c1cccc(Br)c1)c1ccc(N2CCCCCC2)c([N+](=O)[O-])c1 (centres undefined)	none (no result: ABCG2 block, ABCB1 block)
NC1=NC[C@H](Cc2ccc(O)cc2)N1CCc1cccc2ccccc12	MEKK2 WT-MEK5 152, MEKK2 mut-MEK5 50 (no result: ABCG2 block, ABCB1 block) | MEKK2wt confirm inactive | MEKK2mut-MEK5 inactive | MEKK3 confirm inactive
CCOc1cccc(C(=O)NC(=S)Nc2cccc(C)c2)c1	MEKK3 PB1 HTS 130.0 | MEKK2wt confirm inactive | MEKK2mut-MEK5 inactive | MEKK3 confirm inactive
O=C1c2ccccc2C(=O)N1CCCCSc1nc2ccccc2c(=O)n1CCCN1CCOCC1	MEKK3 PB1 HTS 143 | MEKK2wt confirm inactive | MEKK2mut-MEK5 inactive | MEKK3 confirm inactive
COc1ccc(OCc2cc(C(=O)N(C)C3CCOCC3)no2)c2ccccc12	none (no result: ABCG2 block, ABCB1 block)
CN(C)CCCSc1nc(-c2ccccc2)nc2c1CCC2	none
Cc1ccc(-c2nnnn2-c2ccc(C)cc2)cc1	MEKK2 WT-MEK5 1.0[inhibitor], MEKK3 PB1 HTS 2.0[inhibitor] | MEKK2wt confirm inactive | MEKK2mut-MEK5 inactive | MEKK3 confirm inactive
CC1(c2ccccc2)CC(C)(C)N2C(=O)Cc3cccc1c32 (centres undefined)	none
Cc1cc(C)c(NC(=O)CNC(=O)Cc2ccc(S(=O)(=O)N3CCOCC3)s2)c(C)c1	none (no result: ABCG2 block, MEKK2 WT-MEK5, MEKK2 mut-MEK5, ABCB1 block, MEKK3 PB1 HTS)
Fc1ccc(-n2cc(CNCCc3cccnc3)c(-c3ccccc3Cl)n2)cc1	MEKK2 WT-MEK5 221.0, MEKK2 mut-MEK5 66.0 | MEKK2wt confirm inactive | MEKK2mut-MEK5 inactive | MEKK3 confirm inactive
COCCNC(=O)C(NC(=O)C1CCC(C)CC1)C(C)C (centres undefined)	none
O=S(=O)(NCC1COc2ccccc2O1)c1ccc2ccccc2c1 (centres undefined)	none
CC(C)OC(=O)/C(=C\c1ccccc1)NC(=O)c1ccccc1	none
CN1C/C(=C/c2cccnc2)C(=O)/C(=C/c2cccnc2)C1	MEKK3 PB1 HTS 59[inhibitor] | MEKK2wt confirm inactive | MEKK2mut-MEK5 inactive | MEKK3 confirm inactive
Cn1ncc2c(NCc3ccccc3)ncnc21	none
Cc1ccc(CN2C(=O)CCC2C(=O)N2CCN(c3ccccc3)CC2)cc1 (centres undefined)	MEKK2 WT-MEK5 6.0[inhibitor], MEKK3 PB1 HTS 4.0[inhibitor] | MEKK2wt confirm inactive | MEKK2mut-MEK5 inactive | MEKK3 confirm inactive
Cc1noc(C)c1CSc1ncnc2sc3c(c12)CCC3	MEKK3 PB1 HTS 133.0 (no result: Efflux pump mplx) | MEKK2wt confirm inactive | MEKK2mut-MEK5 inactive | MEKK3 confirm inactive
CN(C)CCc1cc2c(c3c1ccc1ccccc13)OCO2	MEKK2 WT-MEK5 174.0 (no result: ABCG2 block, ABCB1 block) | MEKK2wt confirm inactive | MEKK2mut-MEK5 inactive | MEKK3 confirm inactive
CN(C)CCCN(C(=O)c1ccc(Br)s1)c1nc2cc3c(cc2s1)OCO3	none
CCCc1ccc2oc(C(=O)N3CCN(C4CCS(=O)(=O)C4)CC3)c(C)c2c1 (centres undefined)	none (no result: ABCG2 block, ABCB1 block)
CCc1ccc(Nc2n[n+](-c3ccccc3)c(-c3ccc(OCc4ccccc4)cc3)s2)cc1	MEKK2 WT-MEK5 220.0, MEKK2 mut-MEK5 107.0 (no result: ABCG2 block, ABCB1 block) | MEKK2wt confirm 209.0 | MEKK2mut-MEK5 82.0 | MEKK3 confirm inactive
O=C1S/C(=C\c2ccc(O)c([N+](=O)[O-])c2)C(=O)N1Cc1cccc([N+](=O)[O-])c1	none
CCOC(=O)c1ccc(N2C(=O)CC(NNC(=O)c3ccc(Br)s3)C2=O)cc1 (centres undefined)	none (no result: ABCG2 block, ABCB1 block)
COc1cccc(C(=O)NC(=S)Nc2ccc(N(C)C)cc2)c1	MEKK3 PB1 HTS 141.0 | MEKK2wt confirm inactive | MEKK2mut-MEK5 inactive | MEKK3 confirm inactive
O=[N+]([O-])c1cccc(/C(=N/N=C/c2ccccc2Br)C23CN4CN(CN(C4)C2)C3)c1	none
O=C(NCC1CCCO1)c1csc2c1CCCCC2 (centres undefined)	MEKK2 WT-MEK5 -4.0[inhibitor], MEKK3 PB1 HTS 0.0[inhibitor] | MEKK2wt confirm inactive | MEKK2mut-MEK5 inactive | MEKK3 confirm inactive
O=C(N/N=C/c1cc2ccccc2nc1Cl)[C@H]1C[C@@H]1c1ccccc1	MEKK3 PB1 HTS 168 | MEKK2wt confirm inactive | MEKK2mut-MEK5 inactive | MEKK3 confirm inactive
Cc1ccccc1N1C(=O)c2cccc3cccc(c23)C1=O	MEKK2 mut-MEK5 26 (no result: ABCG2 block, ABCB1 block) | MEKK2wt confirm inactive | MEKK2mut-MEK5 inactive | MEKK3 confirm inactive

Compound activity (PubChem BioAssay)
